A selection: hits, their analogues and other compounds. The true share with any hit is near 1.6%.
SKN-1 block – suppressors of acrylamide-induced Pgst-4::GFP reporter in worms, primary screen, SKN-1 inhibitor project, whole organism, uHTS, GFP/RFP fluorescence ratio, strain VP596. C. elegans VP596 Pgst-4::GFP/RFP ratio, 24 h. AID 624304, 2012. inhibition, % at 21.8 µM. 0.49% of 360,000 active;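 active means interference check ratio from 0.5 to 1.5 plus GFP to RFP signal ratio inhibition reaching or exceeding a fixed threshold, cut at about 30% in these data, passing the limit was not always enough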
Arr AP2 block – inhibitors of beta-arrestin/AP2 binding, primary screen, biochemical, GPCR trafficking, flow cytometry; beta-arrestin 1 C-terminal peptide binding to AP2 beta2-adaptin appendage (human); FITC-arrestin peptide / GST-AP2 beads; AP2 beta2 appendage carries R879A mutation; inhibition, % at 10 µM; 0.31% of 340,000 active;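 active means inhibition above a set limit, near 3 SD of compounds lacking own fluorescence, cut at about 54% in these data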
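Assay system: GST-AP2 R879A bound to glutathione beads, E. coli-expressed; Medium: PBS with 0.05% Tween 20 and 0.1% BSA; Also added: fluorescein-tagged arrestin peptide at 50 nM final; Timing: 12 min plus 1 h, RT; Measured by: flow cytometry, FL1 (488/535 nm); Evaluation: percent drop in bead-associated FITC signal.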
MT1-MMP act inh – blockers of MT1-MMP proenzyme processing, primary screen, HT1080 RFP-PRO-GFP cells, GFP/RFP fluorescence. GFP/RFP ratio change, % at 20 µM. 0.061% of 360,000 active. AID 651647, 2012. GFP/RFP ratio fluorescence, overnight; percent of plate control window, DMSO zero. Matrix metalloproteinase-14 (Homo sapiens), P50281;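 active means GFP/RFP ratio change of at least 30% with cell ATP level not reduced by more than half and red fluorescence within 50% of control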
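Test system: HT1080 cells expressing an RFP-PRO-GFP fluorescent reporter construct / Compound dosing: single-point 20 µM compound, 1% DMSO / Schedule: cells overnight before dosing, compound overnight, 37 °C, 5% CO2 / Evaluation: GFP/RFP fluorescence ratio / Control set: DMSO and RFP-L50D-GFP cell wells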
TbMetRS inhib – T. brucei MetRS inhibitors, primary screen, biochemical, luminescence; AID 624268, 2012; inhibition, % at 11.9 µM; methionyl-tRNA synthetase (Trypanosoma brucei brucei); 0.4% of 360,000 active; purified T. brucei MetRS, ATP depletion, Kinase-Glo luminescence;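 active means inhibition above a per-plate cutoff of the control wells' mean inhibition plus 3 SD, cut at about 5.5% in these data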
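technique = Kinase-Glo luminescence, ATP depletion format | system = purified MetRS (methionyl-tRNA synthetase) enzyme from Trypanosoma brucei | timing = 15 min preincubation, 2 h reaction, all 25 °C | evaluation = percent inhibition versus plate control medians | dosing = single dose, 11.9 µM final nominal, 0.9% final DMSO | also added = substrates ATP, L-methionine and bulk Escherichia coli tRNA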
Rin1-Abl PPI inh – inhibitors of Rin1-Abl protein binding, primary screen, biochemical, TR-FRET; Tyrosine-protein kinase ABL1 (Homo sapiens) + Ras and Rab interactor 1 (Homo sapiens), …; inhibition, % at 7.35 µM; 0.4% of 360,000 active; in the data active means inhibition above about 5%, passing the limit was not always enough
Tb MetRS conf – T. brucei MetRS inhibitors, confirmation, biochemical, luminescence. shares compounds with TbMetRS inhib. T. brucei MetRS enzyme, luminescence (ATP depletion). inhibition, % at 11.9 µM. 93% of 1,400 active. AID 624412, 2012; in the data active means inhibition above about 7%
Jurkat cytotox – Jurkat T cell cytotoxicity, cytotoxicity control for T. brucei MetRS inhibitor project, luminescence, high throughput | shares compounds with TbMetRS inhib | 12% of 1,400 active | Jurkat cells viability, ATP luminescence | inhibition, % at 8.3 µM; in the data active means inhibition above about 15%
TbMetRS FP orth – T. brucei MetRS inhibitors, orthogonal assay for T. brucei MetRS inhibitor project, biochemical, fluorescence polarization; shares compounds with TbMetRS inhib; purified T. brucei MetRS; inhibition, % at 11.9 µM; 44% of 1,400 active; in the data active means inhibition above about 17%
Large screens that a line does not name were inactive (follow-up assays come after a bar, where shown).

NC(=O)c1ccccc1N/C=C/C(=O)c1cccs1	none
O=C(CN1CCCc2ccccc21)Nc1cccc(S(=O)(=O)N2CCOCC2)c1	TbMetRS inhib 6.7 | Tb MetRS conf 12.4 | Jurkat cytotox inactive | TbMetRS FP orth inactive
Cc1cc(C)c(S(=O)(=O)NCc2ccc3c(c2)cc(C)n3C)c(C)c1	none
COC(=O)C1CC2=C(CCC2=O)N(c2ccccc2)C1=O (stereo not given)	none
CSC[C@H]1CN(Cc2ccccc2)C(=O)[C@@H]1CC(=O)Nc1ccc(Br)cc1	TbMetRS inhib 17.0 (no result: Arr AP2 block) | Tb MetRS conf 30.4 | Jurkat cytotox inactive | TbMetRS FP orth inactive
Cc1ccc(C(=O)Nc2cccnc2)cc1S(=O)(=O)N1CCOCC1	none
c1ccc(-c2nc(-c3cccnc3)cs2)cc1	none
Brc1ccc(OCc2nc3ccccc3[nH]2)cc1	TbMetRS inhib 10.2 | Tb MetRS conf 16.1 | Jurkat cytotox inactive | TbMetRS FP orth inactive
Brc1ccc(-c2ccc(/C=N/Nc3nc4ccccc4[nH]3)o2)cc1	TbMetRS inhib 11.0 | Tb MetRS conf 7.9 | Jurkat cytotox inactive | TbMetRS FP orth 20.4
NC(=O)[C@@H]1CCCNc2c(I)cc([N+](=O)[O-])cc2C(=O)N[C@@H](CO)C(=O)N[C@@H](Cc2ccc(O)cc2)C(=O)N1	TbMetRS inhib 7.4 | Tb MetRS conf 21.0 | Jurkat cytotox inactive | TbMetRS FP orth inactive
COc1ccc([C@H]2CN(c3ccc(OC)cc3)C(=O)[C@@H]2CC(=O)Nc2ccc(Br)cc2)cc1	TbMetRS inhib 8.6 (no result: Arr AP2 block) | Tb MetRS conf 19.0 | Jurkat cytotox inactive | TbMetRS FP orth inactive
Cc1cccc(C)c1NC(=O)C1(C)CSCC(=O)N1CCc1ccccc1 (stereo not given)	none (no result: Arr AP2 block, Rin1-Abl PPI inh)
CC(=O)NC(c1ccccc1)c1nc(-c2cccc(C#N)c2)cs1 (stereo not given)	none (no result: Arr AP2 block)
CN(C)/C=C(\C=N\OCc1ccc(Cl)cc1Cl)C(=O)Nc1ccc(Cl)c(Cl)c1	TbMetRS inhib 66 | Tb MetRS conf 9.2 | Jurkat cytotox inactive | TbMetRS FP orth inactive
O=C1CC2(CCN(C(=O)C(=O)c3c[nH]c4ccccc34)CC2)Oc2ccccc21	TbMetRS inhib 20.0 | Tb MetRS conf 33.5 | Jurkat cytotox inactive | TbMetRS FP orth 17.9
CCCC(=O)N1CCC1(C)C(=O)NS(=O)(=O)c1ccc(C(C)(C)C)cc1 (stereo not given)	none (no result: Arr AP2 block)
O=C(Cc1ccc(NC(=O)C2CCN(C(=O)C3CCC3)CC2)cc1)Nc1cccc(C(=O)N2CCCC2)c1	none
Cc1cccc(N(C)C(=O)c2cnn(-c3ccccc3)c2C)c1	none
Cc1ccc(SCc2cc(-c3ccc(Cl)cc3)on2)cc1	none
CCN(C(=O)C(C)N1C(=O)/C(=C/c2ccco2)SC1=S)C1CCS(=O)(=O)C1 (stereo not given)	none
Cc1ccc(OCC(=O)O/N=C(\N)c2cccnc2)cc1	none
Cc1cccc(NS(=O)(=O)c2ccc3nc(-c4ccccc4)[nH]c3c2)c1C	TbMetRS inhib 27 | Tb MetRS conf 40 | Jurkat cytotox inactive | TbMetRS FP orth 30
CCC(=NNc1ccc([N+](=O)[O-])cc1[N+](=O)[O-])c1ccccc1	none (no result: Arr AP2 block)
O=c1[nH]c(=S)c2[nH]c(=S)n(-c3ccccc3)c2[nH]1	none
O=C(NCc1nc2ccccc2[nH]1)C1=C[C@@H](C2CCCCC2)C[C@@H](OCCCCO)O1	TbMetRS inhib 48.3 | Tb MetRS conf 83.2 | Jurkat cytotox inactive | TbMetRS FP orth 62.0
O=C(C1CCN(S(=O)(=O)c2ccc(Cl)cc2)CC1)N1CCCCCCC1	none
O=C(CSc1nc2ccccc2[nH]1)Nc1nc(-c2ccc(Br)cc2)cs1	TbMetRS inhib 19.9 | Tb MetRS conf 35.9 | Jurkat cytotox inactive | TbMetRS FP orth 71.3
CCCc1nc2cc(C)c(Br)c(C)n2c1Cc1ccccc1OC	none (no result: Arr AP2 block, Rin1-Abl PPI inh)
CN1CCN(C(CNC(=O)Nc2ccc(Cl)cc2)c2ccc(F)cc2)CC1 (stereo not given)	TbMetRS inhib 28 | Tb MetRS conf 52 | Jurkat cytotox inactive | TbMetRS FP orth 29
CCC(=O)N1c2ccc(S(=O)(=O)CCC(=O)NC3CCCC3)cc2CC1C (stereo not given)	none
CC(C)(C)c1ccc(S(=O)(=O)/N=C2\C=C(NS(=O)(=O)c3ccccc3)C(=O)c3ccccc32)cc1	none
O=C(NCCSCc1ccco1)Nc1ccc(Cl)cc1	TbMetRS inhib 6.4 | Tb MetRS conf 15.9 | Jurkat cytotox inactive | TbMetRS FP orth inactive
FC(F)(F)c1cccc(CNC(=S)Nc2ccccc2)c1	TbMetRS inhib 15.3 | Tb MetRS conf 29.4 | Jurkat cytotox inactive | TbMetRS FP orth inactive
CCCS(=O)(=O)NC(=O)C1(C)CCN(C(=O)c2cccs2)C1 (stereo not given)	none (no result: Arr AP2 block)
Clc1ccc2[nH]c3c(NCCN4CCOCC4)ncnc3c2c1	TbMetRS inhib 42 | Tb MetRS conf 62 | Jurkat cytotox inactive | TbMetRS FP orth 26
O=C1/C(=C\c2cccnc2)CCc2ccccc21	none
O=[N+]([O-])c1ccc(N/N=C/c2c[nH]c3ccccc23)cc1	TbMetRS inhib 7.5 | Tb MetRS conf 12.3 | Jurkat cytotox 20.9 | TbMetRS FP orth 54.8
CSc1ncccc1C(=O)N1CCC(C)(C(=O)O)C1 (stereo not given)	none (no result: Arr AP2 block)
O=C(CNC(=O)c1cccc(Br)c1)N/N=C/c1ccc[nH]1	TbMetRS inhib 20.1 | Tb MetRS conf 53.4 | Jurkat cytotox inactive | TbMetRS FP orth 24.4
Nc1c(Cl)ncnc1Nc1ccc(C(=O)O)cc1	TbMetRS inhib 46 | Tb MetRS conf 74 | Jurkat cytotox inactive | TbMetRS FP orth 46

Screening data deposited in PubChem BioAssay by several laboratories.
